Data published in ChEMBL document CHEMBL1155365, “2-Amino-9-aryl-3-cyano-4-methyl-7-oxo-6,7,8,9-tetrahydropyrido[2',3':4,5]thieno[2,3-b]pyridine derivatives as selective progesterone receptor agonists” (Bioorg Med Chem Lett, 2009).

Experiments:
[1] = biological target: T1, Progesterone receptor (Homo sapiens, UniProt P06401); assay: Displacement of fluormone PL RED from progesterone receptor after 2 hrs
T1 sequence (P06401 whole entry): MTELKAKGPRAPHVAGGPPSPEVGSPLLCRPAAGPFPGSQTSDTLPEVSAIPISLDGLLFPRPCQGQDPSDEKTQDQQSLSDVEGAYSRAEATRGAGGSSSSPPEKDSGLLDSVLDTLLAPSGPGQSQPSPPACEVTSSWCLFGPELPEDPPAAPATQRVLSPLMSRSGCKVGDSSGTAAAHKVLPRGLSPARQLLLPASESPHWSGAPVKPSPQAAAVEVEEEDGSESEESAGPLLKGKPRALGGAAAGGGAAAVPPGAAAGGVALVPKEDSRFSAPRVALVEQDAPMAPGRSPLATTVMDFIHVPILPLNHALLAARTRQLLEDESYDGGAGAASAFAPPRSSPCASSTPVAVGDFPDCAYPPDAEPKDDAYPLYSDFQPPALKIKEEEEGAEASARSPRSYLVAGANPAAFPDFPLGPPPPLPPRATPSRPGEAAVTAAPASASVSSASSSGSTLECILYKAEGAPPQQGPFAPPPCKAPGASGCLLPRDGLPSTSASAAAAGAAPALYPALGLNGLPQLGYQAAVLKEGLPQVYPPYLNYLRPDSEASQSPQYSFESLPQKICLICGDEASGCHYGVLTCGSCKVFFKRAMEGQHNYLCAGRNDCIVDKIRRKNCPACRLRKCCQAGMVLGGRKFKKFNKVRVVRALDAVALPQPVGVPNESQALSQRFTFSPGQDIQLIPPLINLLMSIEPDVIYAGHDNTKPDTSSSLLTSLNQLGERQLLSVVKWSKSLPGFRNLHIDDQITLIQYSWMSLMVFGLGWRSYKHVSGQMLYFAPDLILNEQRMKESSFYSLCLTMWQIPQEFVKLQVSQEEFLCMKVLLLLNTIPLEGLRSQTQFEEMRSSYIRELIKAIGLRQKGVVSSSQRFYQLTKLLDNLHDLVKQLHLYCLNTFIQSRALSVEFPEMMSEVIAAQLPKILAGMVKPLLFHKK
Procedure, shortened: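 Fluorescence polarization competition: 40 nM PR ligand-binding domain, 2 nM Fluormone PL Red, 1 mM DTT in PR Red buffer with 2 mM CHAPS, added to compound; brief spin, light-protected, ~2 h at room temperature; read at 530 nm excitation/580 nm emission. Values are means of ≥2 determinations.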

[2] = biological target: T1, Progesterone receptor; assay: Agonist activity at progesterone receptor B expressed in CV-1 cells by MMTV luciferase reporter gene assay; type: functional, cell-based
[3] = biological target: T2, Androgen receptor (Homo sapiens, UniProt P10275); assay: Binding affinity to androgen receptor
T2 sequence (P10275 whole entry): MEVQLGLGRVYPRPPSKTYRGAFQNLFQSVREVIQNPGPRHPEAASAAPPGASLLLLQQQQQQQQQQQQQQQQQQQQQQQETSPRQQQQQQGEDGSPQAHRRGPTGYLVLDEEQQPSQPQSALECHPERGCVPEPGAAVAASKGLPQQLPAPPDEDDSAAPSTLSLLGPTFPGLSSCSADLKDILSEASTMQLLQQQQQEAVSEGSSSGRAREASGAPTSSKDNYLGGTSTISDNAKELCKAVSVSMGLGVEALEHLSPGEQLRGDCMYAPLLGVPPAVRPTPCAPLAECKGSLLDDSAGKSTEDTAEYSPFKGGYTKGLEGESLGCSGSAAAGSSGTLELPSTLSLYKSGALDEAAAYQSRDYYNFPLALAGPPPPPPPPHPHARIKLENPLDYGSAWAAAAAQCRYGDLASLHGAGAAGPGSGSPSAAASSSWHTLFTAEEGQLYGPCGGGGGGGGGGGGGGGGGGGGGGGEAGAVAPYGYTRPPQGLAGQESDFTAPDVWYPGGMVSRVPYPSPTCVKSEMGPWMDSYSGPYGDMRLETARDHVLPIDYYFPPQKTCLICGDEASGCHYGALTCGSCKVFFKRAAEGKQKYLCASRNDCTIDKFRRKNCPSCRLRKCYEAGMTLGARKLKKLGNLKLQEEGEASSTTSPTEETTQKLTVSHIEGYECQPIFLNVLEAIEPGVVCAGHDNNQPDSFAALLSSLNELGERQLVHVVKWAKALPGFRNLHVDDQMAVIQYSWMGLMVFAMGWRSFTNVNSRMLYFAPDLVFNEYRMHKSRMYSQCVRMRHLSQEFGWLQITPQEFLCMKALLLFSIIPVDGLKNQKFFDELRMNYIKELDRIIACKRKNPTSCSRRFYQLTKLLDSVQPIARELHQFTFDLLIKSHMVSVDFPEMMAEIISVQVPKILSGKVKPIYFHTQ

[4] = biological target: T1, Progesterone receptor; assay: Agonist activity at progesterone receptor in human T47D cell after 24 hrs by alkaline phosphatase assay; type: functional, cell-based
Procedure, shortened: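 T47D cells seeded and left to attach overnight, then treated with compound and incubated overnight. Next day pNPP-SPAP substrate added, 2 h in the dark, absorbance read at 405 nm. Potency as pEC50, efficacy as % of P4 response; means of ≥2 determinations.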

[5] = biological target: T3, Progesterone receptor (Homo sapiens) (UniProt P06401); assay: Agonist activity at progesterone receptor in human T47D cell after 24 hrs by alkaline phosphatase assay relative to progesterone
T3 sequence (whole entry): T1 sequence (P06401 whole entry)

[6] = biological target: T2, Androgen receptor; assay: Agonist activity at androgen receptor expressed in CV-1 cells by MMTV luciferase reporter assay; type: functional, cell-based
[7] = biological target: T4, Cytochrome P450 1A2 (Homo sapiens, UniProt P05177); assay: Inhibition of CYP1A2; type: ADME
T4 sequence (P05177 whole entry): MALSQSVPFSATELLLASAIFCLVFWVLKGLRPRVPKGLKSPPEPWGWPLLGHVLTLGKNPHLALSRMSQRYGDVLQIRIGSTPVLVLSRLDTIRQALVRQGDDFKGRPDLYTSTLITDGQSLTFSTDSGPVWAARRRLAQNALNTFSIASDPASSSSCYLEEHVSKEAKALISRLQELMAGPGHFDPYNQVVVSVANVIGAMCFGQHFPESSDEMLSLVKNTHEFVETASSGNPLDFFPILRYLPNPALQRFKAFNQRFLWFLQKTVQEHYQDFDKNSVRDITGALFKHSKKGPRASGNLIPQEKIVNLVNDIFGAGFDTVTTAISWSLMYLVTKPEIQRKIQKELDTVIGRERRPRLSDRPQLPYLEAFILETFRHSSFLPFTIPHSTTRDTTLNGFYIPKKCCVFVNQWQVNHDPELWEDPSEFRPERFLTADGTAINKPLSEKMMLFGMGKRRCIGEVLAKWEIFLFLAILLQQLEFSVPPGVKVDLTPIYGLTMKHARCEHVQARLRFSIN

[8] = biological target: Cytochrome P450 2C19 (Homo sapiens, UniProt P33261); assay: Inhibition of CYP2C19; type: ADME
Cytochrome P450 2C19, sequence (P33261 whole entry): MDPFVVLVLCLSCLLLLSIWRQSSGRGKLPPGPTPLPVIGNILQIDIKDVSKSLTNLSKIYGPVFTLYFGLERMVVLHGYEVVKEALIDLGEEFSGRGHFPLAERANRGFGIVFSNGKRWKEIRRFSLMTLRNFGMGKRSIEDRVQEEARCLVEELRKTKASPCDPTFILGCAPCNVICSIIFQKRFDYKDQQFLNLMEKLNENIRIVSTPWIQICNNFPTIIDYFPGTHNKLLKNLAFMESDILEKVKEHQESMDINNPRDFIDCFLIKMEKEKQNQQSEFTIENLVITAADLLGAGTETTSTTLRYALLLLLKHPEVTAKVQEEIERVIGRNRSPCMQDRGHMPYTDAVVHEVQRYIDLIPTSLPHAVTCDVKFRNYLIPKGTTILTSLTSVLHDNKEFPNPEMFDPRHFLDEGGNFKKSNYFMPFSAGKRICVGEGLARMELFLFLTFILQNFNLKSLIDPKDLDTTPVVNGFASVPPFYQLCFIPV

[9] = biological target: Cytochrome P450 2D6 (Homo sapiens, UniProt P10635); assay: Inhibition of CYP2D6; type: ADME
Cytochrome P450 2D6, sequence (P10635 whole entry): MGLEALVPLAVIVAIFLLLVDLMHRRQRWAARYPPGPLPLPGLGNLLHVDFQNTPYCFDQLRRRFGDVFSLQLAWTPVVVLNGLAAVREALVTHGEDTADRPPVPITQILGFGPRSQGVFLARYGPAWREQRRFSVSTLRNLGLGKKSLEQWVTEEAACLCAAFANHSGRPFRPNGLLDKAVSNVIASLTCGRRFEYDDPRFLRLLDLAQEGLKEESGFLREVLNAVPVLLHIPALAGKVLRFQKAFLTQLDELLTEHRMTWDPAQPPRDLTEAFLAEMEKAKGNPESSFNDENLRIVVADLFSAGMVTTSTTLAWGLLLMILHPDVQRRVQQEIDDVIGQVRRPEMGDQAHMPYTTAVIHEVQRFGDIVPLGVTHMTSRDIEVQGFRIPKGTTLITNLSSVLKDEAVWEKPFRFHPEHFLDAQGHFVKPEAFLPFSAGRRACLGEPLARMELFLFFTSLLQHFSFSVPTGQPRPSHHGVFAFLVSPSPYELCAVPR

[10] = biological target: Cytochrome P450 3A4 (Homo sapiens, UniProt P08684); assay: Inhibition of CYP3A4; type: ADME
Cytochrome P450 3A4, sequence (P08684 whole entry): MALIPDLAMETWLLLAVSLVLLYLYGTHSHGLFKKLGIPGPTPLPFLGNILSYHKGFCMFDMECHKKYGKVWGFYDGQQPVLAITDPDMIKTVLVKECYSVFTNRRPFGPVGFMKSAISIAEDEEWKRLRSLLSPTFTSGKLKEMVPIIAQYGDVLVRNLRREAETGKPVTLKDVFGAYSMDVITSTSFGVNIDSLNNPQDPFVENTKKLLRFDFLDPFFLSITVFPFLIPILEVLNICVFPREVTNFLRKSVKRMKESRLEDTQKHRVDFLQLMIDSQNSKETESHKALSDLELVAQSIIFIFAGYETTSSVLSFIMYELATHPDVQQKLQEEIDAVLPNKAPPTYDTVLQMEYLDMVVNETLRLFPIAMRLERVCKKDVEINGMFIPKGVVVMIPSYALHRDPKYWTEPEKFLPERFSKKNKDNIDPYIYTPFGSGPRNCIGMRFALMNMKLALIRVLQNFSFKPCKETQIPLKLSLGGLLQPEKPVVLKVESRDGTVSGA

[11] = biological target: Cytochrome P450 2C9 (Homo sapiens, UniProt P11712); assay: Inhibition of CYP2C9; type: ADME
Cytochrome P450 2C9, sequence (P11712 whole entry): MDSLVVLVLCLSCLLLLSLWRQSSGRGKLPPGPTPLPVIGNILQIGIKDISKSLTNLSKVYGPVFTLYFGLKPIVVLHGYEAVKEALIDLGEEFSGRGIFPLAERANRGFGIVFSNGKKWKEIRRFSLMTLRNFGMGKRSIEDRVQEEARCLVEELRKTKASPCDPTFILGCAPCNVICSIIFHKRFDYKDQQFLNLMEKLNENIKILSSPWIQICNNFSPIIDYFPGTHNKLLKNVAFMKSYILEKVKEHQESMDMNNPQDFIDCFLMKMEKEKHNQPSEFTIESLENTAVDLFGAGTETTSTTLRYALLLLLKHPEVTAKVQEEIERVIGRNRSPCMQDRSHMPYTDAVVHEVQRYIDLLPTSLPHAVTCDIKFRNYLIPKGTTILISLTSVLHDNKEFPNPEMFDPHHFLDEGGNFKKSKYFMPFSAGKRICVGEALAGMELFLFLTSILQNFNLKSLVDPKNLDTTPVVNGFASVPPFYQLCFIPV

[12] = test system: Liver microsomes; assay: Intrinsic clearance in human liver microsomes; type: ADME, Microsome
Procedure, shortened: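 Metabolic stability in human liver microsomes; intrinsic clearance expressed as mL/min[…].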

[13] = test system: Mus musculus; assay: Blood clearance in mouse at 0.5 mg/kg, iv and 1 mg/kg, po; type: ADME, organism-based; settings: in vivo
Procedure, shortened: (§1)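 In vivo mouse pharmacokinetics with dosing at 0.5 mg/kg intravenously and 1.0 mg/kg orally. Blood clearance, half-life, steady-state volume of distribution and oral bioavailability were derived from these studies.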

[14] = Oral bioavailability in mouse at 1 mg/kg; type: ADME, organism-based; settings: in vivo; procedure, shortened: as §1
[15] = Half life in mouse at 0.5 mg/kg, iv and 1 mg/kg, po; type: ADME, organism-based; settings: in vivo; procedure, shortened: as §1
[16] = biological target: Voltage-gated inwardly rectifying potassium channel KCNH2 (Homo sapiens, UniProt Q12809); assay: Binding affinity to human ERG channel
Voltage-gated inwardly rectifying potassium channel KCNH2, sequence (Q12809 whole entry): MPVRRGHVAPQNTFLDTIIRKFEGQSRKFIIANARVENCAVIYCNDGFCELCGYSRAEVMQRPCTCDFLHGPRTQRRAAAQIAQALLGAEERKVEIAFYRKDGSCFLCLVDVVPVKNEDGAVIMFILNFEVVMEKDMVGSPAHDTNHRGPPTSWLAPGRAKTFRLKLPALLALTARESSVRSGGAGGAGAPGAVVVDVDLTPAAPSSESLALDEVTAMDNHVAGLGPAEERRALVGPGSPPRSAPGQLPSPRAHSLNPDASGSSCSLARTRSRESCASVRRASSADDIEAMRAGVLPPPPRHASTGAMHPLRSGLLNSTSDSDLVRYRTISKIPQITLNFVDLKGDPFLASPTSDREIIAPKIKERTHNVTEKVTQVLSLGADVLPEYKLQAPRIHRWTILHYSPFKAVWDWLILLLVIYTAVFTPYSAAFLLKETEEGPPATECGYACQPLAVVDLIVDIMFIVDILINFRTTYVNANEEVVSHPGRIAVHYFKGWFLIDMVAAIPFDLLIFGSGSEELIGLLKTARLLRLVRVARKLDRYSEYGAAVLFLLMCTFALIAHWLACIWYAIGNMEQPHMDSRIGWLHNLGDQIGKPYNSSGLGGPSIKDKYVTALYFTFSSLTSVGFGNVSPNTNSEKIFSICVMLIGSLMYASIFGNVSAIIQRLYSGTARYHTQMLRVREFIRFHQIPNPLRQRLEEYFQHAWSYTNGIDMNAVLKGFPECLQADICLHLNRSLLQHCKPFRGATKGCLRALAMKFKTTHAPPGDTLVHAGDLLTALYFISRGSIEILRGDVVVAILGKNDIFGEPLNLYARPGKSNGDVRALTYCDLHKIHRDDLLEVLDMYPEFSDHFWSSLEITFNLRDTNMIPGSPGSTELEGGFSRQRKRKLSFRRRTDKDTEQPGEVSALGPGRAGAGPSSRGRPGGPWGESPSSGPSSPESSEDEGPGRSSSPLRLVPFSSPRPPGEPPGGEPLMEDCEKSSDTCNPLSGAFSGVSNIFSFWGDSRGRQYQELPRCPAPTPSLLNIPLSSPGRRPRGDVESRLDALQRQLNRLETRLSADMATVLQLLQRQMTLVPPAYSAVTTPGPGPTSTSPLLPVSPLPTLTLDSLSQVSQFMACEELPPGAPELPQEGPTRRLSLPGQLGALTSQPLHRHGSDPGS

[17] = Volume of distribution at steady state in mouse at 0.5 mg/kg, iv and 1 mg/kg, po; type: ADME, organism-based; settings: in vivo, read-out: Vdss; procedure, shortened: as §1

Structure (SMILES)	IC50 [1] [nM]	EC50 [2] [nM]	pIC50 [3]	pEC50 [4]	Activity [5] [%]	also measured
Cc1c(C#N)c(N)nc2c3c(sc12)NC(=O)CC3c1ccc(Cl)cc1Cl (stereo not given)	794	> 10000	> 5	–	–	–
Cc1c(C#N)c(N)nc2c3c(sc12)NC(=O)CC3c1cccc(Cl)c1Cl (stereo not given)	794	> 10000	> 5	–	–	–
Cc1c(C#N)c(N)nc2c3c(sc12)NC(=O)CC3c1c(F)cccc1Cl (stereo not given)	1260	3980	> 5	6.1	13	–
Cc1c(C#N)c(N)nc2c3c(sc12)NC(=O)C[C@H]3c1ccccc1Cl	6310	> 10000	> 5	–	–	–
Cc1ccccc1C1CC(=O)Nc2sc3c(C)c(C#N)c(N)nc3c21 (stereo not given)	1260	> 10000	> 5	–	–	–
Cc1c(C#N)c(Cl)nc2c3c(sc12)NC(=O)CC3c1ccccc1Cl (stereo not given)	50.1	0.794	–	8.6	116	IC50 [3]: 2000 nM; EC50 [6]: > 10000 nM
Cc1c(C#N)c(N)nc2c3c(sc12)NC(=O)CC3c1ccccc1Cl (stereo not given)	200	631	< 5	7.1	80	IC50 [7]: > 10000 nM; IC50 [8]: > 10000 nM; IC50 [9]: > 10000 nM; IC50 [10]: > 10000 nM; IC50 [11]: 1260 nM; CL [12]: 19 µL/min/mg; clearance [13]: 24 mL/min/kg; bioavailability [14]: 36%; half-life [15]: 1.1 h; Activity [16]: Not Active; Vd [17]: 2.5 L/kg
Cc1c(C#N)c(N)nc2c3c(sc12)NC(=O)CC3c1ccccc1F (stereo not given)	631	3980	–	6.4	47	–
Cc1c(C#N)c(O)nc2c3c(sc12)NC(=O)CC3c1ccccc1Cl (stereo not given)	> 10000	> 10000	> 5	–	–	–
Cc1c(C#N)c(N)nc2c3c(sc12)NC(=O)CC3c1ccccc1 (stereo not given)	–	> 10000	> 5	–	–	–
COc1ccccc1C1CC(=O)Nc2sc3c(C)c(C#N)c(N)nc3c21 (stereo not given)	> 10000	> 10000	–	–	–	–
COc1cccc(C2CC(=O)Nc3sc4c(C)c(C#N)c(N)nc4c32)c1 (stereo not given)	> 10000	> 10000	–	–	–	–
Cc1c(C#N)c(N)nc2c3c(sc12)NC(=O)C[C@@H]3c1ccccc1Cl	158	200	> 5	7.4	83	–
Cc1c(C#N)c(N)nc2c3c(sc12)NC(=O)CC3c1cc(Cl)ccc1Cl (stereo not given)	1000	> 10000	> 5	–	–	–
